Assay outcomes: PubChem BioAssay, The Scripps Research Institute Molecular Screening Center
zfTRPN1 agonist – zebrafish TRPN1 channel agonists, primary screen, cell-based, HEK293, calcium fluorescence | transient receptor potential cation channel N1 (TRPN1/NompC), Danio rerio | HEK293 zebrafish TRPN1-YFP, Fluo-8 calcium fluorescence; 100% = response to 87 µM carbachol | activation, % at 3 µM | 220,000 tested, 0.18% active | AID 1424, 2008;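 active = activation above its plate's cutoff, the mean activation of test wells on that plate plus 3 SD, cut at about 19% in these data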
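Control set: carbachol 87 µM as high control, DMSO as low control; system: HEK293 stable line with zebrafish TRPN1-YFP; read-out: % activation versus carbachol response; detection: intracellular calcium fluorescence with Fluo-8; doses: single test compound dose, 3 µM nominal, 0.3% DMSO; schedule: dye 1 h 37 °C plus 30 min RT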
OXTR potentiator – human OXTR potentiators, primary screen, fluorescence, CHO-OTR cells, Fluo-8 calcium. Fluo-8 calcium fluorescence, potentiator mode; 0% = oxytocin EC15, 100% = EC100. activation, % at 3 µM. 320,000 tested, 0.061% active. AID 2445, 2010;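 active = activation above that plate's cutoff, the mean activation of tested compounds plus 3 SD, cut at about 6.6% in these data, passing the limit was not always enough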
Target sequence (P30559 whole entry, looked up): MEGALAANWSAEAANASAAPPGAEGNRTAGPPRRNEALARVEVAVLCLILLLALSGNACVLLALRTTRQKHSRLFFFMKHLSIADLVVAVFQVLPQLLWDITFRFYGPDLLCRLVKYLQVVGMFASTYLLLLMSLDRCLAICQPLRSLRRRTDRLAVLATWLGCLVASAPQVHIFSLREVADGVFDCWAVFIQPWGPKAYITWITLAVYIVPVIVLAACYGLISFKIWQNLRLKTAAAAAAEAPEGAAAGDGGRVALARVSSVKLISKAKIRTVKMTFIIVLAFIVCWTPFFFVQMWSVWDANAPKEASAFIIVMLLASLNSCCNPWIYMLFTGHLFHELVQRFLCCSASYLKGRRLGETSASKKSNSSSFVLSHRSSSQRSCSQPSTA
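Assay system: CHO cell line stably expressing human OTR. Reagent: EC15 oxytocin agonist. Dosing: single dose, 3.0 µM nominal final compound concentration. Timing: compound 6 min at room temperature before oxytocin, 100 s read. Signal: kinetic Fluo-8 calcium fluorescence. Controls: oxytocin EC15 low and EC100 high.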
OXTR ag – human OXTR agonists, primary screen, fluorescence, CHO-OTR cells, Fluo-8 calcium; activation, % at 3 µM; 320,000 tested, 0.32% active; Fluo-8 calcium fluorescence; normalized: DMSO 0%, oxytocin 100%; Oxytocin receptor (Homo sapiens), P30559;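 active = activation above the mean of all tested compounds plus 3 SD, cutoff set per screening run, cut at about 20% in these data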;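 also: peak over basal fluorescence ratio from a 100 s FLIPR kinetic read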
TRPML3 ag – human TRPML3 channel agonists, primary screen, cell-based, HEK293 TRPML3-YFP, Fluo-8 calcium fluorescence, 3 µM; Mucolipin-3 (Homo sapiens), Q8TDD5; 100% = the carbachol control signal; activation, % at 3 µM; 220,000 tested, 0.29% active; AID 1448, 2008;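 active = activation above its plate's cutoff, the mean activation of the plate's test wells plus 3 SD, cut at about 12% in these data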
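system = HEK293 cells stably carrying human TRPML3-YFP | doses = one concentration, 3 µM nominal, 0.3% DMSO | timing = dye loading 1 h 37 °C then 30 min ambient, 125 s read | detection = Fluo-8 calcium dye fluorescence, ex 470-495, em 515-575 nm | benchmarks = high control carbachol 87 µM, low control DMSO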
V1aR counter – agonists of human V1a receptor, primary screen, counter-screen for OXTR agonist project, fluorescence, CHO-V1R cells. Fluo-8 calcium fluorescence, agonist mode; 0% DMSO, 100% 3 nM vasopressin. 320,000 tested, 0.25% active. Vasopressin V1a receptor (Homo sapiens), P37288. activation, % at 3 µM;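 active = activation above the mean activation of all tested compounds plus 3 SD, per screening run, cut at about 20% in these data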;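 also: signal is peak over basal fluorescence ratio across a 100 second FLIPR read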
Target sequence (P37288 whole entry, looked up): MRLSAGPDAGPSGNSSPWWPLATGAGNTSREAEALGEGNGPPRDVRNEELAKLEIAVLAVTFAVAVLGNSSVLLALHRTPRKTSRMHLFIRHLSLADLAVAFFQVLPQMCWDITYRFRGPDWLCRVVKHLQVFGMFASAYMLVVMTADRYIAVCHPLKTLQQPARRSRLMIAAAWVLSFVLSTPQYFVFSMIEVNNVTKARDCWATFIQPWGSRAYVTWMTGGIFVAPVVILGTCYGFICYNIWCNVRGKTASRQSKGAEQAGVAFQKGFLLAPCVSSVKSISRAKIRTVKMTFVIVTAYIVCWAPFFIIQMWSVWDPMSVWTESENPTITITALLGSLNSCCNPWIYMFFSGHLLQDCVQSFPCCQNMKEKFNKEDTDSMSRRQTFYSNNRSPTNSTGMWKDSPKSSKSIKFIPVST
OXTR agonist cf – human OXTR agonists, confirmation, fluorescence, CHO-OTR cells, triplicate | shares compounds with OXTR ag | Fluo-8 calcium fluorescence, agonist | activation, % at 3 µM | 390 tested, 20% active | AID 434963, 2010;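 active = mean activation above about 20% derived from the earlier single-dose screen, limit read from the data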;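 also: peak over minimum fluorescence ratio per well during a 100 second FLIPR read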
V1R ag counter 3x – V1a receptor agonists, calcium signal, counter-screen for OXTR agonist project, triplicate, fluorescence, CHO-V1R cells; shares compounds with OXTR ag; Fluo-8 calcium fluorescence; activation, % at 3 µM; 390 tested, 10% active; AID 434991, 2010;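 active = mean activation over triplicate exceeds the hit threshold set in the earlier primary screen, cut at about 20% in these data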;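 also: peak over basal fluorescence ratio within a 100 second read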
Large screens that a line does not name were inactive (follow-up assays come after a bar, where shown). An excerpt weighted towards active compounds, which were near 0.55% of everything screened.

CCc1cccc(C)c1NC(=O)c1cccnc1	none (no result: zfTRPN1 agonist, TRPML3 ag)
Cc1ccccc1NC(=O)Cn1cnc2c1c(=O)n(C)c(=O)n2C	none
O=C(O)CCC(=O)Nc1nnc(C(F)(F)F)s1	none
CCOC(=O)C1CCN(C(=O)COC(=O)c2cc(-c3cccs3)nn2-c2ccccc2)CC1	none (no result: zfTRPN1 agonist, TRPML3 ag)
COc1ccc(-n2c(O)c(/C=N/NS(=O)(=O)c3ccc(C)cc3)c3ccccc3c2=O)cc1OC	OXTR ag 32 | OXTR agonist cf inactive | V1R ag counter 3x inactive
CN(CC(=O)Nc1ccc(F)cc1)C(=O)CSc1ccc2c(c1)OCCO2	none (no result: zfTRPN1 agonist, TRPML3 ag)
COc1cc(CNCCc2ccc(F)cc2)ccc1OCc1ccc(Cl)nc1	OXTR ag 22 | OXTR agonist cf inactive | V1R ag counter 3x inactive
Cc1ccc(OCc2nnc(SCC(=O)Nc3sc(C)c(C)c3C#N)n2C)cc1	OXTR ag 20.9 | OXTR agonist cf inactive | V1R ag counter 3x inactive
CCOc1ccc(NS(=O)(=O)c2ccc(C(=O)NCC3(N(C)C)CCCCC3)cc2)cc1	OXTR ag 24 (no result: zfTRPN1 agonist, TRPML3 ag) | OXTR agonist cf inactive | V1R ag counter 3x inactive
NS(=O)(=O)c1ccc(CCNCc2ccccc2OCc2ccc(Cl)cc2)cc1	OXTR ag 28 (no result: zfTRPN1 agonist, TRPML3 ag) | OXTR agonist cf inactive | V1R ag counter 3x inactive
Cc1cc(C)c2c(=O)n(CC(=O)Nc3ccc(Br)c(C)c3)sc2n1	OXTR ag 37 | OXTR agonist cf inactive | V1R ag counter 3x inactive
COC(=O)CSc1ccsc1C(=O)O	none
CCOc1ccc(S(=O)(=O)N(C)C2CCCCC2)cc1	none (no result: zfTRPN1 agonist, TRPML3 ag)
Cc1cc(C)c2c(=O)n(CC(=O)Nc3cccc(Cl)c3C)sc2n1	zfTRPN1 agonist 21, OXTR ag 42 | OXTR agonist cf 20 | V1R ag counter 3x 21
COc1ccc(CN2CCN(CC(O)Cn3c4ccccc4c4ccccc43)CC2)cc1 (centres undefined)	OXTR ag 24.2 | OXTR agonist cf inactive | V1R ag counter 3x inactive
CCOC(=O)c1c(-c2cccs2)csc1NC(=O)CSc1ncn[nH]1	none
CCOC(=O)c1sc(NC(=O)Nc2ccc(Cl)cc2)cc1C	OXTR ag 20 | OXTR agonist cf inactive | V1R ag counter 3x inactive
CCCC(=O)c1ccc(N2CCN(C(=O)c3ccccc3Br)CC2)c(F)c1	OXTR ag 19.6 | OXTR agonist cf inactive | V1R ag counter 3x inactive
Cn1cccc1P(=O)(c1cccn1C)c1cccn1C	OXTR ag 30.8 | OXTR agonist cf inactive | V1R ag counter 3x inactive
Cc1cccc(C(=O)NC(=S)NNC(=O)Cc2ccccc2)c1	OXTR ag 25 | OXTR agonist cf 45 | V1R ag counter 3x 58
COC(=O)C(NC(=O)c1ccccc1C)(Nc1ncc(S(=O)(=O)c2ccc([N+](=O)[O-])cc2)s1)C(F)(F)F (centres undefined)	OXTR ag 25.7 | OXTR agonist cf inactive | V1R ag counter 3x inactive
CCOC(=O)c1sc(NC(=O)c2ccc(Cl)s2)cc1C	none
CNC(=S)NNC(=O)c1cccs1	none
COC(=O)C(c1ccccc1)N(Cc1cccc(CN(C(C(=O)OC)c2ccccc2)S(C)(=O)=O)c1)S(C)(=O)=O (centres undefined)	none (no result: zfTRPN1 agonist, TRPML3 ag)
O=C(Nc1ccc(Cl)c(Cl)c1)c1cccc(S(=O)(=O)NCc2cccnc2)c1	OXTR ag 20 | OXTR agonist cf inactive | V1R ag counter 3x inactive
O=C(NCC#CCOCc1ccccc1)c1ccccc1	none
NS(=O)(=O)c1ccc(CCNCc2cc(Cl)ccc2OCc2ccccc2)cc1	OXTR ag 22 (no result: zfTRPN1 agonist, TRPML3 ag) | OXTR agonist cf inactive | V1R ag counter 3x inactive
Nc1nc2ccccc2n1CCOc1ccc(Br)cc1	OXTR ag 21.4 (no result: zfTRPN1 agonist, TRPML3 ag) | OXTR agonist cf inactive | V1R ag counter 3x inactive
Cc1c(NC(=O)C(C)c2ccc(CC(C)C)cc2)c(=O)n(-c2ccccc2)n1C (centres undefined)	none
COc1ccc2c3c(cccc13)C(=O)N(O)C2=O	none
CC(NCC(O)COc1ccc2ccccc2c1)c1ccccc1 (centres undefined)	OXTR ag 21.9 (no result: zfTRPN1 agonist, TRPML3 ag) | OXTR agonist cf inactive | V1R ag counter 3x inactive
CCCOc1ccc(-c2c(C(=O)N/N=C/c3ccc(OCC)cc3)nnn2-c2nonc2N)cc1	none
COc1ccc(NS(=O)(=O)c2ccc(N3CCOCC3)c(N)c2)cc1	OXTR ag 20.4 (no result: zfTRPN1 agonist, TRPML3 ag) | OXTR agonist cf inactive | V1R ag counter 3x inactive
Cc1sc(NC(=O)CSc2nnc(COc3ccccc3)n2C)c(C#N)c1C	none
CCCc1nnc(NC(=O)Cn2c(=O)sc3ccccc32)s1	OXTR ag 21.0 | OXTR agonist cf inactive | V1R ag counter 3x inactive
O=C(NCC1CC1)C1(C(F)(F)F)C/C(=C\Cc2ccccc2)CCCO1 (centres undefined)	none (no result: zfTRPN1 agonist, TRPML3 ag)
CC[n+]1c(/C=C/C=C/N(C(C)=O)c2ccccc2)sc2cc(OC)ccc21	OXTR ag 29.1 | OXTR agonist cf 69.0 | V1R ag counter 3x 90.5
Cc1ccccc1NC(=O)c1nnn(-c2ccc3c(c2)OCCO3)c1N	OXTR ag 20.9 (no result: zfTRPN1 agonist, TRPML3 ag) | OXTR agonist cf inactive | V1R ag counter 3x inactive
COc1ccc(C2NCCc3c2[nH]c2ccccc32)cc1COc1ccc(F)cc1 (centres undefined)	OXTR ag 24.0 | OXTR agonist cf 23.5 | V1R ag counter 3x inactive
COc1ccc(NC(=O)CCOc2ccccc2)c(OC)c1	none
COc1ccc(NC(=O)Cn2nnc(C(=O)NCc3ccccc3OC)c2N)cc1Cl	none
CN(C)c1ccc(C(=O)/C=C/c2ccc(Br)cc2)cc1	none
Cc1nnc2c3ccccc3c(-c3ccc(O)cc3)nn12	none
CC(C)(C)Cc1nnc(NC(=O)Cc2ccc([N+](=O)[O-])cc2)s1	none
Oc1c(Cl)cc(Cl)cc1CNn1cnnc1	none
CCOC(=O)N1CCN(c2c(NCc3ccc(F)cc3)c(=O)c2=O)CC1	none
